Data set [1] concerns the target Hemagglutinin (Influenza A virus (A/Puerto Rico/8/1934(H1N1))) (UniProt P03452). In words: Inhibition of Influenza A virus (A/Puerto Rico/8/1934(H1N1)) Hemagglutinin expressed in African green monkey Vero cells assessed as reduction in virus-induced syncytium formation at 50 ug/ml pre-treated with trypsin followed by compound addition for 15 mins and measured after 2 hrs at pH 5 by HA syncytium assay. In kind it is cell-based. In outline: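 Vero cells were transfected with PR8 HA plasmid (2 µg per well). At 16 h post-transfection, HA was cleaved with 5 µg/mL TPCK-trypsin for 15 min at 37 °C. Cells were pre-incubated with compound for 15 min at 37 °C, then exposed to pH 5.0 buffer containing compound for 10 min at 37 °C. After rinsing, cells were kept in 10% FBS medium for 2 h, stained, and syncytia imaged.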

Data set [2] in a line: Cumulative drug excretion in rat feces at 0.35mg/kg, iv administered as single dose measured after 72 hrs. In kind it is ADME, organism-based. As to conditions: faeces, read-out: Drug excretion. In outline:
(§1)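 Single oral (gavage, 0.5% CMC-Na) or iv (tail vein, PEG400) dosing was given to male Kunming mice or Sprague Dawley rats held in metabolic cages. Urine and feces were collected at intervals to 72 h. Feces were dried, ground and homogenized in water (1:9 w/v). Samples were precipitated with acetonitrile containing internal standard and analysed by LC-MS/MS.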

Data set [3] is described as follows: AUC (0 to t) in rat at 0.35 mg/kg /kg, iv administered as single dose. In kind it is ADME, organism-based. As to conditions: in vivo. In outline:
(§2)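 Male Kunming mice (20-25 g) and male Sprague Dawley rats (180-220 g) were fasted 12 h before dosing. Oral dosing was by gavage as a suspension in 0.5% sodium carboxymethyl cellulose; iv dosing was via tail vein in PEG400. Serial plasma samples were taken to 24 h, protein-precipitated with acetonitrile plus N-CH3 internal standard, and quantified by LC-MS/MS (n=3). Bioavailability = AUCoral/AUCiv.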

The subject of data set [4] is Influenza A virus. In words: Antiviral activity against Influenza A virus (A/California/04/2009(H1N1)) infected in MDCK cells by HA assay. It is filed as functional, organism-based. In outline: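 MDCK cells were infected at high moi (≈3.0 PFU/cell). Virus-containing supernatants were serially diluted 2-fold and mixed with an equal volume of 1% chicken red blood cells. After 60 min at 4 °C, wells were scored for button sedimentation versus opaque agglutination to give titers.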

Data set [5] deals with Influenza A virus. In words: Antiviral activity against Influenza A virus Virginia/ATCC1/2009 infected in MDCK cells incubated for 3 days by crystal violet staining based plaque assay. As to conditions: Virginia/ATCC1/2009, MDCK, 72 h. In kind it is functional, organism-based. In outline:
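Confluent MDCK monolayers were exposed to 10-fold serial virus dilutions for 1 h at 37 °C, then washed. The overlay was DMEM with 1.5% agarose, 0.02% DEAE-dextran and 1 µg/ml TPCK-trypsin. After 3 days at 37 °C in 5% CO2, cells were fixed with 0.05% glutaraldehyde, stained with 1% crystal violet in 20% ethanol, and plaques were counted.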

The target in data set [6] is Hemagglutinin (Influenza A virus (A/Puerto Rico/8/1934(H1N1))) (UniProt P03452). In words: Inhibition of conformational changes in Influenza A virus (A/Puerto Rico/8/1934(H1N1)) Hemagglutinin assessed as increase in retention amount of HA1 subunit on HA proteins at 25 to 50 ug/ml added before acidification incubated for 1 hr by conformational change inhibition assay. Put shortly: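 C-terminal biotinylated H1/PR8 HA (0.2 µg/ml) was captured on streptavidin plates for 1 h at RT. Compound (50, 25, 12.5 µg/ml) was added for 1 h, then 1 M acetate pH 5.25 for 20 min. 2.5 mM DTT was applied for 60 min to remove HA1 from postfusion HA. Retained HA1 was detected with anti-HA1 head antibody and HRP secondary, read as A450 with TMB.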
Hemagglutinin (Influenza A virus (A/Puerto Rico/8/1934(H1N1))), sequence (P03452 whole entry, the tested form may be a part): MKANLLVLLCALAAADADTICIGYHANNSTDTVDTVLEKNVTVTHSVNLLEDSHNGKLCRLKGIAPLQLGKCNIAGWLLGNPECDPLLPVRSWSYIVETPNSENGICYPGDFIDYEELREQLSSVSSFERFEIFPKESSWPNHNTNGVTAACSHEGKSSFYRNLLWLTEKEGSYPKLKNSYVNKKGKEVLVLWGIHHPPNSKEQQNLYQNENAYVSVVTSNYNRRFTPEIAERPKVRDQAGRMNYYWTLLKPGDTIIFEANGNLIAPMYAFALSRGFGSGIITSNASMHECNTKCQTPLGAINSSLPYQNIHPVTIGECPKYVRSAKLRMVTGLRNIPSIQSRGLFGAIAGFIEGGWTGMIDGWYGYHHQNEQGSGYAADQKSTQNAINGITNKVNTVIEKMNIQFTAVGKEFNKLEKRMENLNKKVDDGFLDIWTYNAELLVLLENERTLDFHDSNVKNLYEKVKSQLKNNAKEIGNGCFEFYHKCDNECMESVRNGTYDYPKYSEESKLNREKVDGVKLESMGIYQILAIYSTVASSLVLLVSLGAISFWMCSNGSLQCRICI

Data set [7] is described as follows: Cytotoxicity in dog MDCK cells assessed as reduction in cell viability incubated for 48 hrs by crystal violet staining based assay. Details: species or system Canis lupus familiaris.
The subject of data set [8] is Influenza A virus. In words: Antiviral activity against Influenza A virus (A/Puerto Rico/8/1934(H1N1)) infected in Kunming mouse assessed as decrease in pulmonary viral titers at 20 to 40 ug/day dosed intranasally starting 4 hrs after viral challenge and continued for 4 days by plaque assay. In kind it is functional, organism-based. Put shortly: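 Four-week-old female Kunming mice were infected intranasally with PR8 (500 PFU/mouse in 40 µL PBS), randomized, and dosed once daily orally or intranasally. On day 4 the mice were euthanized; lungs were removed, weighed, homogenized in PBS, and titrated by plaque assay.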

The subject of data set [9] is Influenza A virus. In words: Antiviral activity against Influenza A virus (A/Puerto Rico/8/1934(H1N1)) infected in human A549 cells assessed as reduction in endocytosis and nuclear import of viral RNP by measuring green fluorescence of NP protein in both cytoplasm and nucleus at 25 ug/ml during early infection stage (0 to 2 hrs post infection) by indirect immunofluorescence assay. It is filed as functional, organism-based. Put shortly: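 PR8 virus was pretreated with or without 25 µg/ml compound for 1 h at 37 °C before infection. After adsorption, compound- or DMSO-containing medium was added. At 2 h p.i. cells were fixed (4% PFA), permeabilized (0.5% Triton X-100) and blocked (2% BSA). They were stained with anti-NP antibody, FITC secondary antibody and DAPI, then imaged by confocal microscopy.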

Data set [10] in a line: Cumulative drug excretion in mouse urine at 0.5 mg/kg, iv administered as single dose measured after 72 hrs. In kind it is ADME, organism-based. As to conditions: read-out: Drug excretion. In outline:
as §1

Data set [11] in a line: Toxicity in Kunming mouse assessed as effect on blood urea nitrogen level at 5 to 10 mg/kg/day, po for 7 days. It is filed as organism-based. The note with it: in vivo, 168 h. Put shortly: (§3)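 Male Kunming mice (20–25 g) received compound orally at 5 or 10 mg/kg/day, suspended in 0.5% sodium carboxymethyl cellulose, once daily for 7 days; controls received vehicle. Serum was collected under isoflurane 24 h after the last dose. AST, ALT, CR, BUN, LDH, CK and CK-MB were measured with commercial kits.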

Data set [12] can be described thus: Toxicity in Kunming mouse assessed as effect on creatine kinase level at 5 to 10 mg/kg/day, po for 7 days. It is filed as organism-based. As to conditions: in vivo, 168 h. Put shortly: as §3
A short description of data set [13]: AUC (0 to t) in mouse at 5 mg/kg, po administered as single dose. It is filed as ADME, organism-based. As to conditions: in vivo. In outline: as §2
Data set [14] in a line: Oral bioavailability in mouse at 5 mg/kg administered as single dose. As to conditions: in vivo. In kind it is ADME, organism-based. Put shortly:
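Male Kunming mice (20–25 g) and male SD rats (180–220 g) were fasted 12 h before dosing. Compound was suspended in 0.5% CMC-Na and given by gavage (5 mg/kg mice, 3.5 mg/kg rats), or dissolved in PEG400 and given iv via tail vein (0.5 mg/kg mice, 0.35 mg/kg rats). Plasma was sampled from 5 min to 24 h and analysed by LC-MS/MS (n=3). F = AUCoral/AUCiv.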

Data set [15] can be described thus: Cumulative drug excretion in mouse feces at 5 mg/kg, po administered as single dose measured after 72 hrs. In kind it is ADME, organism-based. As to conditions: faeces, read-out: Drug excretion. In outline: as §1
The test system of data set [16] is Influenza A virus. In words: Antiviral activity against Influenza A virus (A/Puerto Rico/8/1934(H1N1)) infected in Kunming mouse assessed as improvement in body weight at 20 to 40 ug/day dosed intranasally starting 4 hrs after viral challenge and continued for 7 days and measured up to day 14 by plaque assay. It is filed as functional, organism-based. In outline: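 Groups of 10 female Kunming mice were infected intranasally with PR8 (1000 PFU/mouse) on day 0 and dosed once daily for seven days. Weight and clinical signs were recorded daily. Mice losing more than 25% of pre-infection weight were scored dead and euthanized; survivors were killed on day 14.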

Data set [17] in a line: Half life in rat at 0.35 mg/kg /kg, iv administered as single dose. In kind it is ADME, organism-based. The note with it: in vivo. Put shortly:
as §2

Calls of active or inactive are those of the source. The rule behind the calls is not given here.

For `CC(=O)c1cc(C)c(O)c(Cc2[nH]c3ccccc3c2Cc2c(O)c(C)cc(C(C)=O)c2O)c1O`, the inhibition entry in data set [1] and in data set [6] was “Active” each time. The dose excreted at 72 h in data set [2] stood at 7.2%; in data set [10], 0.3%; in [15] it was 38.4%. Moreover, the area under the curve AUC(0-t) in data set [3] came out at 10100 ng·h/mL; in data set [13] it was 152 ng·h/mL. Also, the Activity result in the data set on Influenza A virus [4] is “Dose-dependent effect”; in data set [11] it was “Non-Toxic”; in data set [12] it was “Non-Toxic”. In addition, the IC50 in the data set with Influenza A virus [5] is below 13 µg/mL. Besides, the 50% cytotoxic concentration (CC50) at 48 h in [7] turned out to be 1470 µM. Further, the outcome in the data set on Influenza A virus [8], with Influenza A virus [9] and in the data set with Influenza A virus [16] was Active. Besides, the bioavailability in data set [14] came out at 5.7%. In data set [17], the half-life was 4.8 h.

The term AUC(0-t) denotes the area under the concentration-time curve up to a stated or last time point. The IC50 is the point on the concentration scale where inhibition reaches its midpoint. As usually defined, the CC50 is the concentration giving 50% cytotoxicity. One may read the bioavailability as the share of a dose that reaches the circulation, judged against a reference dose that is usually intravenous. A word on the half-life: it is the time in which the quantity being followed falls by half.
